Laboratory results as given in ChEMBL document CHEMBL4196141, “Improved Antibacterial Activity of the Marine Peptide N6 against Intracellular Salmonella Typhimurium by Conjugating with the Cell-Penetrating Peptide Tat11 via a Cleavable Linker” (J Med Chem, 2018).
Values after ≈ are worked out from the molar mass of the structure shown. Active and inactive are the calls of the source. No cut-off for these calls is given here. Positions of bridges follow the written chain, without caps; N, C: chain ends. Residues, ends and D or L forms follow the SMILES beside them.

Assays:
Salmonella typhimurium [1] = test: Antibacterial activity against Salmonella typhimurium ATCC 14028 incubated for 16 to 18 hrs at pH 7.2 by broth microdilution method; format: functional, Salmonella enterica subsp. enterica serovar Typhimurium; settings: Salmonella enterica
Outline: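 Broth microdilution in MH broth. S. Typhimurium ATCC14028 was grown overnight at 37 °C to semi-log phase, pelleted, and diluted to OD600 0.01; final inoculum was 5 × 10^5 CFU/mL. Plates were incubated 16–18 h at 37 °C. MIC is the lowest peptide concentration with no visible growth. Data are in duplicate from at least two independent experiments.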

Salmonella typhimurium [2] = test: Antibacterial activity against Salmonella typhimurium ATCC 14028 using 1 hr cathepsin B pre-treated compound at pH 5 incubated for 16 to 18 hrs at by broth microdilution method; format: functional, Salmonella enterica subsp. enterica serovar Typhimurium; settings: Salmonella enterica
Outline: (§1)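 Cathepsin B (bovine spleen, 10 µg/mL) was added for 1 h at 37 °C, and the reaction was stopped with 9 volumes of MHB. MIC was then run by broth microdilution (5 × 10^5 CFU/mL, 16–18 h, 37 °C) in medium adjusted to pH 5.0.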

Salmonella typhimurium [3] = test: Antibacterial activity against Salmonella typhimurium ATCC 14028 using 1 hr cathepsin B pre-treated compound followed by incubation for 16 to 18 hrs at pH 5 by broth microdilution method; format: functional, Salmonella enterica subsp. enterica serovar Typhimurium; settings: Salmonella enterica; outline: as §1
[4] = Induction of hemolysis in mouse RBC at 100 uM incubated for 1 hrs at 37 degC; format: cell-based, Erythrocyte; settings: red blood cells (erythrocytes), read-out: Activity
Outline: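 Fresh mouse erythrocytes were washed three times in 0.9% NaCl, and an 8% suspension was incubated with peptide (2-fold dilutions, 100 to 0.3125 µM) for 1 h at 37 °C. Released hemoglobin was read at 540 nm. 1% Triton X-100 defined 100% lysis; polymyxin served as positive control and NaCl as negative.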

[5] = Drug localisation in cytosol of mouse RAW264.7 using FITC-labeled compound at 5 uM incubated for 2 hrs by confocal microscopy; format: ADME, cell-based
Outline: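 RAW264.7 cells were plated for 18 h at 37 °C, then given 5 µM FITC or FITC-labeled peptide for 2 h. Nuclei were stained with Hoechst 33342 and membranes with FM 4-64 (each 5 µg/mL) for 30 min at 37 °C. Cells were PBS-washed and imaged by confocal fluorescence microscopy.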

[6] = Drug uptake in mouse RAW264.7 using FITC-labeled compound at 5 uM incubated for 0.5 hrs by flow cytometry; format: ADME, cell-based; settings: raw264.7, 0.5 h
Outline: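 Confluent RAW264.7 cells were resuspended in PBS and incubated at 37 °C with 5 µM FITC-labeled peptide. Samples taken at 0.5 h and 2 h were quenched with 0.4% Trypan blue for extracellular fluorescence. Uptake (percent internalized cells) was read by flow cytometry, with free FITC as negative control.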

[7] = Drug internalization in mouse RAW264.7 using FITC-labeled compound at 2 uM incubated for 2 hrs at 4 degC by flow cytometry; format: ADME, cell-based; settings: raw264.7, 2 h
[8] = Drug internalization in mouse RAW264.7 using FITC-labeled compound at 2 uM pre-incubated for 1 hr with clathrin-mediated endocytosis inhibitor chlorpromazine followed by compound addition and subsequent incubation for 2 hrs by flow cytometry; format: ADME, cell-based; settings: raw264.7, 2 h
Outline: (§2)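 RAW264.7 cells were pretreated 1 h at 37 °C with 3 mM amiloride, 20 µM nocodazole, 6 µg/mL chlorpromazine or 5 mM MβCD. FITC-labeled peptide was then added for 2 h at 37 °C. Extracellular fluorescence was quenched with 0.4% Trypan blue and intracellular fluorescence read by flow cytometry against an untreated control.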

[9] = Drug internalization in mouse RAW264.7 using FITC-labeled compound at 2 uM pre-incubated for 1 hr with lipid rafts disruptor methyl-beta-cyclodextrin followed by compound addition and subsequent incubation for 2 hrs by flow cytometry; format: ADME, cell-based; settings: raw264.7, 2 h; outline: as §2
[10] = Drug internalization in mouse RAW264.7 using FITC-labeled compound at 2 uM pre-incubated for 1 hr with tubulin polymerization inhibitor nocodazole followed by compound addition and subsequent incubation for 2 hrs by flow cytometry; format: ADME, cell-based; settings: raw264.7, 2 h; outline: as §2
Salmonella typhimurium [11] = test: Bactericidal activity against 2 hrs-gentamicin pre-exposed Salmonella typhimurium ATCC 14028 assessed as reduction colony forming units at 10 uM measured within 9 hrs; format: functional, organism-based; settings: Salmonella enterica subsp. enterica serovar Typhimurium
Outline: (§3)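 RAW264.7 cells in DMEM/10% FBS were infected with S. Typhimurium ATCC14028 at MOI 10 for 1 h, then given 100 µg/mL gentamicin for 2 h at 37 °C and washed. Cells were treated with 10 µM agent for 1, 3, 6, 9 and 12 h, lysed with 0.1% Triton X-100, and surviving intracellular bacteria were serially diluted and plated for CFU.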

Salmonella typhimurium [12] = test: Bactericidal activity against 2 hrs-gentamicin pre-exposed Salmonella typhimurium ATCC 14028 assessed as effect on bacterial re-growth at 10 uM measured after 9 hrs; format: functional, organism-based; settings: Salmonella enterica subsp. enterica serovar Typhimurium; outline: as §3
Salmonella typhimurium [13] = test: Bactericidal activity against 2 hrs-gentamicin pre-exposed Salmonella typhimurium ATCC 14028 assessed as reduction colony forming units at 50 uM incubated for 10 hrs; format: functional, Salmonella enterica subsp. enterica serovar Typhimurium
Outline: (§4)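 Macrophage protection assay. RAW264.7 cells (5 × 10^4/well, 24 h) were infected with S. Typhimurium ATCC14028 at MOI 10 for 1 h in DMEM/10% FBS, exposed to 100 µg/mL gentamicin for 2 h at 37 °C, and PBS-washed. Peptides in DMEM/10% FBS were added for 10 h. Cells were lysed with 0.1% Triton X-100 and CFU plated; log10 CFU reduction versus untreated cells. Three replicates; two independent experiments; one-way ANOVA with Tukey.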

Salmonella typhimurium [14] = test: Bactericidal activity against 2 hrs-gentamicin pre-exposed Salmonella typhimurium ATCC 14028 assessed as reduction colony forming units at 50 uM incubated for 10 hrs relative to marine peptide N6; format: functional, Salmonella enterica subsp. enterica serovar Typhimurium; design: scale not given: the % may be the effect or the level left; outline: as §4
Salmonella typhimurium [15] = test: Antibacterial activity against Salmonella typhimurium ATCC 14028 infected in ICR mouse model of peritonitis assessed as reduction colony forming units in total peritoneal fluids at 1 umol/kg, ip dosed at 2 hrs post infection and measured after 10 hrs post dose; format: functional, Salmonella enterica subsp. enterica serovar Typhimurium
Outline: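 Six-week-old female ICR mice (six per group) received ip S. Typhimurium ATCC14028 (5 × 10^5 CFU, 0.5 mL). Peptide was given ip 2 h post-infection and mice were killed 10 h after treatment. Peritoneum was lavaged with 5 mL ice-cold PBS and total CFU counted. For intracellular CFU, pelleted cells were treated with 100 µg/mL gentamicin for 1 h at 37 °C, washed, lysed and plated. PBS served as negative control, ciprofloxacin as positive.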

Salmonella typhimurium [16] = test: Antibacterial activity against Salmonella typhimurium ATCC 14028 infected in ICR mouse model of peritonitis assessed as reduction colony forming units in spleen at 1 to 2 umol/kg, ip dosed at 2 hrs post infection and measured after 10 hrs post dose relative to marine peptide N6; format: functional, Salmonella enterica subsp. enterica serovar Typhimurium; design: scale not given: the % may be the effect or the level left
Outline: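 Female ICR mice, six weeks old (six per group), were infected ip with S. Typhimurium ATCC14028 (5 × 10^5 CFU, 0.5 mL). Peptide was given ip at 1, 1.5 or 2 µmol/kg 2 h post-infection. Mice were killed 10 h after treatment, and kidneys and spleens were homogenized in sterile PBS for CFU counts of translocated bacteria. PBS-treated mice served as negative control, ciprofloxacin-treated mice as positive.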

Salmonella typhimurium [17] = test: Antibacterial activity against Salmonella typhimurium ATCC 14028 infected in ICR mouse model of peritonitis assessed as mouse survival at 1 umol/kg, ip dosed at 0.5 and 8 hrs post infection and measured daily for 7 days

Compound | MIC (Salmonella typhimurium [1]) [µM] | MIC (Salmonella typhimurium [2]) [µM] | MIC (Salmonella typhimurium [3]) [µM] | hemolysis at 1 h, 100 µM [4] [%] | Drug uptake [5] | Drug uptake [6] [%] | Drug uptake [7] | Drug uptake [8] | Drug uptake [9] | Drug uptake [10] | Activity (Salmonella typhimurium [11]) | Activity (Salmonella typhimurium [12]) | Activity (Salmonella typhimurium [13]) [log10CFU] | Activity (Salmonella typhimurium [14]) [%] | Activity (Salmonella typhimurium [15]) [log10CFU] | Activity (Salmonella typhimurium [16]) [%] | Activity (Salmonella typhimurium [17]) [%]
CC(C)[C@H](NC(=O)CCCCCN1C(=O)CC(SC[C@H](N)C(=O)N[C@@H](Cc2ccc(O)cc2)C(=O)NCC(=O)N[C@@H](CCCNC(=N)N)C(=O)N[C@@H](CCCCN)C(=O)N[C@@H](CCCCN)C(=O)N[C@@H](CCCNC(=N)N)C(=O)N[C@@H](CCCNC(=N)N)C(=O)N[C@@H](CCC(N)=O)C(=O)N[C@@H](CCCNC(=N)N)C(=O)N[C@@H](CCCNC(=N)N)C(=O)N[C@@H](CCCNC(=N)N)C(=O)O)C1=O)C(=O)N[C@@H](CCCNC(N)=O)C(=O)Nc1ccc(COC(=O)NCC(=O)N[C@@H](Cc2ccccc2)C(=O)N[C@@H](C)C(=O)N[C@@H](Cc2c[nH]c3ccccc23)C(=O)N[C@@H](CC(N)=O)C(=O)N[C@H](C(=O)N[C@H]2CSSC[C@@H](C(=O)N[C@@H](Cc3cnc[nH]3)C(=O)N[C@@H](CCCNC(=N)N)C(=O)N[C@@H](CCCNC(=N)N)C(=O)N[C@@H](C)C(=O)N[C@@H](CC(N)=O)C(=O)O)NC(=O)[C@H](C(C)C)NC(=O)[C@H](CCCNC(=N)N)NC(=O)[C@H](C(C)C)NC(=O)CNC(=O)[C@H](CC(N)=O)NC(=O)[C@H](CCCNC(=N)N)NC(=O)[C@H](Cc3ccc(O)cc3)NC(=O)[C@H](C(C)C)NC2=O)C(C)C)cc1 (some centres undefined) | > 27.2 | 1.7 (≈ 8.05 µg/mL) | 13.6 (≈ 64.4 µg/mL) | 3.81 | Active | 82.1 | Not Active | Not Active | Active | Not Active | Active | inactive | 2.06 | 76.2 | 1.87 | 81 | 66.7
CC(C)[C@@H]1NC(=O)CNC(=O)[C@H](CC(N)=O)NC(=O)[C@H](CCCNC(=N)N)NC(=O)[C@H](Cc2ccc(O)cc2)NC(=O)[C@H](C(C)C)NC(=O)[C@@H](NC(=O)[C@@H](NC(=O)[C@H](CC(N)=O)NC(=O)[C@H](Cc2c[nH]c3ccccc23)NC(=O)[C@H](C)NC(=O)[C@H](Cc2ccccc2)NC(=O)CN)C(C)C)CSSC[C@@H](C(=O)N[C@@H](Cc2cnc[nH]2)C(=O)N[C@@H](CCCNC(=N)N)C(=O)N[C@@H](CCCNC(=N)N)C(=O)N[C@@H](C)C(=O)N[C@@H](CC(N)=O)C(N)=O)NC(=O)[C@H](C(C)C)NC(=O)[C@H](CCCNC(=N)N)NC1=O (H-GFAWNVCVYRNGVRVCHRRAN-NH2; disulfide 7-16) | 0.81 (≈ 2 µg/mL) | 1.62 (≈ 4.01 µg/mL) | 3.2 (≈ 7.92 µg/mL) | 2.05 | Active | 30.4 | Not Active | Active | Active | Not Active | Active | inactive | 3.13 | 97.6 | 3.04 | 200 | 66.7
